Measurements as given in ChEMBL document CHEMBL3826935, “Synthesis and Pharmacology of (Pyridin-2-yl)methanol Derivatives as Novel and Selective Transient Receptor Potential Vanilloid 3 Antagonists” (J Med Chem, 2016).

What was measured:
Liver microsome [1] = test: Drug metabolism in rat liver microsomes assessed as cyclobutane ring oxidation after 1 hr by HPLC analysis; format: ADME
How it was run: (§1)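 Compound incubated in rat liver microsomes for 1 h at 37 °C. Metabolite distribution analysed by HPLC; metabolite structures assigned by 1H NMR.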

[2] = Fraction unbound in human plasma; format: ADME, cell-free
Liver microsome [3] = test: Drug metabolism in rat liver microsomes assessed as alcohol group oxidation after 1 hr by HPLC analysis; format: ADME; how it was run: as §1
[4] = molecular target: T1, Transient receptor potential cation channel subfamily V member 3 (Homo sapiens, UniProt Q8NET8); test: (§2) Antagonist activity at human TRPV3 expressed in recombinant HEK293 cells assessed as inhibition of 2-APB induced calcium flux by FLIPR analysis; format: cell-based
T1 sequence (Q8NET8 whole entry): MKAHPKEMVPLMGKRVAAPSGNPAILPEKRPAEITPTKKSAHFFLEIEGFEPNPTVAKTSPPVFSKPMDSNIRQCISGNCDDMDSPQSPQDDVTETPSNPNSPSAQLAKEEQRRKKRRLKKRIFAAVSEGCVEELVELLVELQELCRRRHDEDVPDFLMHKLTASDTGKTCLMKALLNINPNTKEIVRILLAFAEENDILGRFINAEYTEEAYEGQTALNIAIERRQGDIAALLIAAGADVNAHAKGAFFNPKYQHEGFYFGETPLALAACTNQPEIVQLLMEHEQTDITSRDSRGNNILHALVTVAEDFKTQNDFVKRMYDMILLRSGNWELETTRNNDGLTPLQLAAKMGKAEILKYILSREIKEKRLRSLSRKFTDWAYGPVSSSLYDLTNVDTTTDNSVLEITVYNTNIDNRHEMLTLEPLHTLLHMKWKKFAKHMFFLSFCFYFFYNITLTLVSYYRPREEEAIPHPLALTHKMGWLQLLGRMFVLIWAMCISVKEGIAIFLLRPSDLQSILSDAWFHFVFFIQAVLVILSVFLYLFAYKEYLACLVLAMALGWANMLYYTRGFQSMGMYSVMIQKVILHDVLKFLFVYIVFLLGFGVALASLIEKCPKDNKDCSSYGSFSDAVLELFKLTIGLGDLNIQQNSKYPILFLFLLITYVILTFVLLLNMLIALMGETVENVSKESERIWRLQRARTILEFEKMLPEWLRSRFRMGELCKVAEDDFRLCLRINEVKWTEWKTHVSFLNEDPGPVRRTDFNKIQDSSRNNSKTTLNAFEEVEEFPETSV
How it was run: (§3)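 HEK293 cells stably expressing human TRPV3 (I25V variant), plated the day before in DMEM + 10% FBS at 37 °C, 5% CO2. Calcium 4 dye loaded in Ca/Mg-free HEPES D-PBS pH 7.4 for 1–2 h at room temperature. Compound dilutions added with 3 min baseline, then 2-APB at 60 µM final; Ca2+ flux read 3 min on FLIPR. Kb from at least duplicates, averaged across independent runs.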

[5] = molecular target: T2, Transient receptor potential cation channel subfamily V member 3 (Homo sapiens) (UniProt Q8NET8); test: as §2; format: cell-based; how it was run: as §3
T2 sequence (whole entry): T1 sequence (Q8NET8 whole entry)

Liver microsome [6] = test: Drug metabolism in rat liver microsomes assessed as aromatic ring oxidation after 1 hr by HPLC analysis; format: ADME; how it was run: as §1
Liver microsome [7] = test: Unbound intrinsic clearance in rat liver microsomes after 5 hrs by LC-MS/MS analysis; format: ADME
How it was run: (§4)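 Microsomal stability run in an automated high-throughput plate format. Intrinsic clearance corrected for nonspecific microsomal binding using measured unbound fraction (fu,mic), reported as unbound Clint in L/h/kg.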

Liver microsome [8] = test: Unbound intrinsic clearance in human liver microsomes after 5 hrs by LC-MS/MS analysis; format: ADME; how it was run: as §4
[9] = molecular target: T3, Nuclear receptor subfamily 1 group I member 2 (Homo sapiens, UniProt O75469); test: Activation of human PXR; format: ADME; details: for Activity: human
T3 sequence (O75469 whole entry): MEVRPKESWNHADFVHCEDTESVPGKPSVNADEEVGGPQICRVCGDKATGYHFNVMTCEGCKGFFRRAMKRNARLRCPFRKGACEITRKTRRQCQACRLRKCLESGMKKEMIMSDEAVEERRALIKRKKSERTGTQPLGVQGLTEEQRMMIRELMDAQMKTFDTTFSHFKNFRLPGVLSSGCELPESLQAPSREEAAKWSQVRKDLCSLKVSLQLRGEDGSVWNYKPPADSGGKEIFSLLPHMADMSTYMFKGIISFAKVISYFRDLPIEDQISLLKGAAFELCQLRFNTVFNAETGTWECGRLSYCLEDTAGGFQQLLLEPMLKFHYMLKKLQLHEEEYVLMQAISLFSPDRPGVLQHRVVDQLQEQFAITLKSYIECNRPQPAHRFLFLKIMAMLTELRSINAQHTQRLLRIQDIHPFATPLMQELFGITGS

Rattus norvegicus [10] = organism: Rattus norvegicus; test: Cardiotoxicity in rat assessed as increase in cardiac contractility at plasma concentration of 4.7 ug/ml; format: toxicity, organism-based
Rattus norvegicus [11] = organism: Rattus norvegicus; test: Cardiotoxicity in rat assessed as increase in mean arterial pressure; format: toxicity, organism-based, Artery; details: in vivo
Plasma = test: Plasma concentration in rat; format: ADME, cell-free
[12] = Cmax in rat at 1 mg/kg, iv or 1 mg/kg, po; format: ADME, organism-based; details: in vivo
How it was run: (§5)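 Rat pharmacokinetics: iv dose 1 mg/kg; po dose 1 or 2 mg/kg depending on compound. AUC taken over 0–8 h. Unbound parameters calculated using plasma free fraction.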

[13] = […] plasma clearance in rat at 1 mg/kg, iv; format: ADME, organism-based; details: read-out: CL free (converted); how it was run: as §5
[14] = molecular target: T2, Transient receptor potential cation channel subfamily V member 3 (Homo sapiens); test: Antagonist activity at human TRPV3 expressed in recombinant HEK293 cells assessed as free plasma level adjusted concentration for inhibition of 2-APB induced calcium flux by FLIPR analysis; format: cell-based
How it was run: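 FLIPR Kb from the 2-APB (60 µM final) Ca2+ flux assay in human TRPV3 HEK293 cells, converted to an unbound value using the measured free fraction in plasma.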

[15] = Half life in rat at 1 mg/kg, iv; format: ADME, organism-based; details: in vivo; how it was run: as §5
[16] = Total plasma clearance in rat at 1 mg/kg, iv; format: ADME, organism-based; how it was run: as §5
Rattus norvegicus [17] = test: Unbound AUC(0 to 8 hrs) in rat at 1 mg/kg, po; format: ADME, organism-based; details: in vivo; how it was run: as §5
[18] = AUC(0 to 8 hrs) in rat at 1 mg/kg, po; format: ADME, organism-based; design: time < 6 hr, dose 1 mg/kg, route oral; details: in vivo; how it was run: as §5
[19] = Volume of distribution at steady state in rat at 1 mg/kg, iv or 1 mg/kg, po; format: ADME, organism-based; details: in vivo, read-out: Vdss; how it was run: as §5
[20] = Oral bioavailability in rat at 1 mg/kg; format: ADME, organism-based; details: in vivo; how it was run: as §5

SMILES | Kb [5] [nM] | CL free (Liver microsome [7]) [L/h/kg] | CL free (Liver microsome [8]) [L/h/kg] | Activity [9] | Activity (Rattus norvegicus [10]) | Activity (Rattus norvegicus [11]) | further results
O[C@H](c1ccccn1)C1(c2ccc(Cl)c(Cl)c2)CCC1 | 80 | 151 | 41 |  |  |  | Drug metabolism (Liver microsome [1]): metabolite_detected; fraction unbound [2]: 0.007; Drug metabolism (Liver microsome [3]): metabolite_detected; IC50 [4]: 160 nM; Drug metabolism (Liver microsome [6]): metabolite_detected
O[C@H](c1ccccn1)C1(c2ccc(OC(F)(F)F)cc2)CC(F)(F)C1 | 40 | 12 | 11 |  | 29% | 16% | EC50 [9]: 5.7 µM; Cp (Plasma): 4.7 µg/mL
C[C@]1(O)C[C@](c2ccnc(C(F)(F)F)c2)([C@H](O)c2ccccn2)C1 | 500 | 5 | 4 | Not Active | Non-toxic | Non-toxic | 
C[C@]1(O)C[C@@](c2ccc(C(F)(F)F)cc2)([C@H](O)c2ccccn2)C1 | 840 | 9 | 3 | Not Active | Non-toxic | Non-toxic | 
C[C@]1(O)C[C@@](c2ccc(OC(F)(F)F)cc2)([C@H](O)c2ccccn2)C1 | 330 | 8 | 4 | Not Active | Non-toxic | Non-toxic | 
C[C@]1(c2ccc(OC(F)(F)F)cc2)C[C@](O)(c2ccccn2)CO1 (single isomer, unassigned) | 420 | 10 | 7 |  |  |  | Cmax [12]: 130 ng/mL; clearance [13]: 293 mL/min/kg; Kb [14]: 12 µM; fraction unbound [2]: 0.06; half-life [15]: 228 min; clearance [16]: 10 mL/min/kg; fAUC (Rattus norvegicus [17]): 0.03 µg·h/mL; AUC(0-t) at 6 h [18]: 930 ng·h/mL; Vd [19]: 3.2 L/kg; bioavailability [20]: 56%
C[C@]1(O)C[C@](c2ccc(C(F)(F)F)cc2)([C@H](O)c2ccccn2)C1 | 4790 | 6 | 2 | Not Active | Non-toxic | Non-toxic | 
C[C@]1(O)C[C@](c2ccc(OC(F)(F)F)cc2)([C@H](O)c2ccccn2)C1 | 1510 | 6 | 3 | Not Active | Non-toxic | Non-toxic | 

Continued, in another order:

Kb [5] [nM] | CL free (Liver microsome [7]) [L/h/kg] | CL free (Liver microsome [8]) [L/h/kg] | Activity [9] | SMILES | Activity (Rattus norvegicus [10]) | Activity (Rattus norvegicus [11]) | further results
> 9100 | 6 | 2 | Not Active | C[C@]1(O)C[C@](c2cc(C(F)(F)F)ccn2)([C@@H](O)c2ccccn2)C1 | Non-toxic | Non-toxic | 
270 | 3 | 2 | Not Active | O[C@H](c1ccccn1)[C@]1(c2cc(C(F)(F)F)ccn2)C[C@H](O)C1 | Non-toxic | Non-toxic | 
320 | 3 | 2 | Not Active | O[C@H](c1ccccn1)[C@]1(c2cc(C(F)(F)F)ccn2)C[C@@H](O)C1 | Non-toxic | Non-toxic | 
2240 | 3 | 3 | Not Active | O[C@H](c1ccccn1)[C@]1(c2ccc(C(F)(F)F)cc2)C[C@H](O)C1 | Non-toxic | Non-toxic | 
90 | 11 | 8 | Not Active | O[C@H](c1ccccn1)[C@]1(c2cccc(C(F)(F)F)c2)C[C@H](O)C1 | Non-toxic | Non-toxic | 
